Measured values as given in ChEMBL document CHEMBL4028917, “(+)-Methyl (1R,2S)-2-{[4-(4-Chlorophenyl)-4-hydroxypiperidin-1-yl]methyl}-1-phenylcyclopropanecarboxylate [(+)-MR200] Derivatives as Potent and Selective Sigma Receptor Ligands: Stereochemistry and Pharmacological Properties” (J Med Chem, 2018).
The source made the active and inactive calls. The calls are words filed in the database; no cut-off is given here.

Target: Sigma non-opioid intracellular receptor 1 (Cavia porcellus, UniProt Q60492)
Sequence (Q60492 whole entry): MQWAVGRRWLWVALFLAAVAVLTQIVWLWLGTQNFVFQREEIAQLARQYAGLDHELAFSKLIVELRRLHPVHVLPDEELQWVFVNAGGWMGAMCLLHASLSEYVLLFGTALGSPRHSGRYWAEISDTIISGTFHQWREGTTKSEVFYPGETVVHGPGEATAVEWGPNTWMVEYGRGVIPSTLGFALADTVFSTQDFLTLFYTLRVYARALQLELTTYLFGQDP
Assay: Displacement of [3H]-(+)-pentazocine from sigma1 receptor in guinea pig brain membrane after 150 mins by liquid scintillation counting method
Type: cell membranes

SMILES | Ki [nM]
CCOC(=O)[C@]1(c2ccccc2)C[C@@H]1CN1CCC(O)(c2ccc(Cl)cc2)CC1 | 1.35
CCOC(=O)[C@@]1(c2ccccc2)C[C@@H]1CN1CCC(O)(c2ccc(Cl)cc2)CC1 | 52
O=C(O)[C@@]1(c2ccccc2)C[C@@H]1CN1CCC(O)(c2ccc(Cl)cc2)CC1 | 445
CCCOC(=O)[C@@]1(c2ccccc2)C[C@@H]1CN1CCC(O)(c2ccc(Cl)cc2)CC1 | 13
CCOC(=O)[C@]1(c2ccccc2)C[C@H]1CN1CCC(O)(c2ccc(Cl)cc2)CC1 | 45
CCCN1CCC=C(c2cc(-c3ccc(C)cc3)no2)C1 | 4.3
CCCOC(=O)[C@]1(c2ccccc2)C[C@@H]1CN1CCC(O)(c2ccc(Cl)cc2)CC1 | 14
CCOC(=O)[C@@]1(c2ccccc2)C[C@H]1CN1CCC(O)(c2ccc(Cl)cc2)CC1 | 45
CCCOC(=O)[C@]1(c2ccccc2)C[C@H]1CN1CCC(O)(c2ccc(Cl)cc2)CC1 | 12

Target: not listed separately
Assay: Displacement of [3H]-(+)-DTG from sigma2 receptor in guinea pig brain membrane after 120 mins by liquid scintillation counting method
Type: cell membranes, Cavia porcellus

SMILES | Ki [nM]
CCOC(=O)[C@]1(c2ccccc2)C[C@@H]1CN1CCC(O)(c2ccc(Cl)cc2)CC1 | 57
CCOC(=O)[C@@]1(c2ccccc2)C[C@@H]1CN1CCC(O)(c2ccc(Cl)cc2)CC1 | 1300
O=C(O)[C@@]1(c2ccccc2)C[C@@H]1CN1CCC(O)(c2ccc(Cl)cc2)CC1 | 650
O=C(CCCN1CCC(O)(c2ccc(Cl)cc2)CC1)c1ccc(F)cc1 [HALOPERIDOL] | 16
CCCOC(=O)[C@@]1(c2ccccc2)C[C@@H]1CN1CCC(O)(c2ccc(Cl)cc2)CC1 | 171
CCOC(=O)[C@]1(c2ccccc2)C[C@H]1CN1CCC(O)(c2ccc(Cl)cc2)CC1 | 107
CCCOC(=O)[C@]1(c2ccccc2)C[C@@H]1CN1CCC(O)(c2ccc(Cl)cc2)CC1 | 146
CCOC(=O)[C@@]1(c2ccccc2)C[C@H]1CN1CCC(O)(c2ccc(Cl)cc2)CC1 | 918
CCCOC(=O)[C@]1(c2ccccc2)C[C@H]1CN1CCC(O)(c2ccc(Cl)cc2)CC1 | 73

Test system: Mus musculus
Assay: Antinociceptive activity in CD1 mouse model of mechanical nociception assessed as effect on struggle response latency at 4 mg/kg, sc administered 30 mins before behavioral evaluation by paw pressure test
Type: functional, organism-based
Outline: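 Female CD1 mice (25–30 g). Paw pressure test: a blunt cone applied 450 g to the dorsal hindpaw until a struggle response; latency (s) recorded. Each hindpaw was tested twice, alternately, at 1 min intervals. Morphine or HPMC vehicle was given s.c. 30 min before testing. Values are the mean ± SEM of both hindpaws from 6–8 animals; one-way ANOVA with Bonferroni test.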

SMILES | Activity
CN1CC[C@]23c4c5ccc(O)c4O[C@H]2[C@@H](O)C=C[C@H]3[C@H]1C5 | inactive

Species: Cavia porcellus
Assay: Selectivity index, ratio of Ki for sigma2 receptor in guinea pig brain membrane […]
Type: cell membranes

SMILES | Ratio Ki
CCOC(=O)[C@]1(c2ccccc2)C[C@@H]1CN1CCC(O)(c2ccc(Cl)cc2)CC1 | 42.2
CCOC(=O)[C@@]1(c2ccccc2)C[C@@H]1CN1CCC(O)(c2ccc(Cl)cc2)CC1 | 25
O=C(O)[C@@]1(c2ccccc2)C[C@@H]1CN1CCC(O)(c2ccc(Cl)cc2)CC1 | 1.5
CCCOC(=O)[C@@]1(c2ccccc2)C[C@@H]1CN1CCC(O)(c2ccc(Cl)cc2)CC1 | 13.2
CCOC(=O)[C@]1(c2ccccc2)C[C@H]1CN1CCC(O)(c2ccc(Cl)cc2)CC1 | 2.4
COC(=O)C1(c2ccccc2)CC1CN1CCC(O)(c2ccc(Cl)cc2)CC1 (single isomer, unassigned; (+)) | 14.5
CCCOC(=O)[C@]1(c2ccccc2)C[C@@H]1CN1CCC(O)(c2ccc(Cl)cc2)CC1 | 10.4
CCOC(=O)[C@@]1(c2ccccc2)C[C@H]1CN1CCC(O)(c2ccc(Cl)cc2)CC1 | 20.4
CCCOC(=O)[C@]1(c2ccccc2)C[C@H]1CN1CCC(O)(c2ccc(Cl)cc2)CC1 | 6.1
